From ChEMBL document CHEMBL4765447, “Design, synthesis and biological evaluation of diamino substituted cyclobut-3-ene-1,2-dione derivatives for the treatment of drug-resistant tuberculosis” (Eur J Med Chem, 2020)
≈ marks a conversion by molar mass, not a printed value.

Assays:
[1] = test system: Mycobacterium tuberculosis H37Rv; test: Inhibition of ATP synthase in Mycobacterium tuberculosis H37Rv assessed as reduction in bacterial growth incubated for 7 days by microplate alamar blue assay; conditions: time 7.0 day
Method in brief: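 Microplate alamar blue assay. Strains grown to late log phase in 7H9 broth with 0.2% glycerol, 0.05% Tween 80 and 10% ADC, then washed, filtered (8 µm) and frozen. Twofold compound dilutions with 2×10^5 CFU per well at 37 °C. On day 7, Tween 80 and alamar blue added; after 16–24 h, fluorescence read at 530/590 nm. MIC is the lowest concentration giving ≥90% fluorescence reduction versus bacterium-only controls.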

Vero = test: Cytotoxicity against African green monkey Vero cells assessed as reduction in cell viability measured after 48 hrs by MTT assay; type: cell-based; conditions: Chlorocebus sabaeus
Method in brief: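 Vero cells grown in RPMI1640 with 10% FBS at 37 °C, 5% CO2, seeded at 4×10^5 cells/mL. Threefold dilutions from 64 to 0.26 µg/mL final, incubated 48 h at 37 °C. Monolayers washed with HBSS, then MTT added for 4 h. Absorbance read at 492 nm.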

[2] = Half life in CD-1 mouse hepatocytes at 1 uM measured after 30 mins by LC-MS/MS analysis; type: ADME, cell-based, Hepatocyte
Method in brief: (§1)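 Pooled male CD-1 mouse or pooled human hepatocytes, pre-incubated 20 min at 37 °C in CO2. Compound at 1 µM final with 1 million cells/mL. Samples taken at 0 and 30 min, quenched and centrifuged 15 min at 4 °C. Parent compound remaining measured by LC-MS/MS.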

[3] = Intrinsic clearance in CD-1 mouse hepatocytes at 1 uM measured after 30 mins by LC-MS/MS analysis; type: ADME, cell-based, Hepatocyte; conditions: 0.5 h; method in brief: as §1
[4] = Half life in human hepatocytes at 1 uM measured after 30 mins by LC-MS/MS analysis; type: ADME, cell-based, Hepatocyte; method in brief: as §1
[5] = Intrinsic clearance in human hepatocytes at 1 uM measured after 30 mins by LC-MS/MS analysis; type: ADME, cell-based, Hepatocyte; conditions: 0.5 h; method in brief: as §1
[6] = target: Voltage-gated inwardly rectifying potassium channel KCNH2 (Homo sapiens, UniProt Q12809); test: Inhibition of human ERG stably expressed in HEK293 cells by whole-cell manual patch clamp method; type: cell-based
Voltage-gated inwardly rectifying potassium channel KCNH2, sequence (Q12809 whole entry): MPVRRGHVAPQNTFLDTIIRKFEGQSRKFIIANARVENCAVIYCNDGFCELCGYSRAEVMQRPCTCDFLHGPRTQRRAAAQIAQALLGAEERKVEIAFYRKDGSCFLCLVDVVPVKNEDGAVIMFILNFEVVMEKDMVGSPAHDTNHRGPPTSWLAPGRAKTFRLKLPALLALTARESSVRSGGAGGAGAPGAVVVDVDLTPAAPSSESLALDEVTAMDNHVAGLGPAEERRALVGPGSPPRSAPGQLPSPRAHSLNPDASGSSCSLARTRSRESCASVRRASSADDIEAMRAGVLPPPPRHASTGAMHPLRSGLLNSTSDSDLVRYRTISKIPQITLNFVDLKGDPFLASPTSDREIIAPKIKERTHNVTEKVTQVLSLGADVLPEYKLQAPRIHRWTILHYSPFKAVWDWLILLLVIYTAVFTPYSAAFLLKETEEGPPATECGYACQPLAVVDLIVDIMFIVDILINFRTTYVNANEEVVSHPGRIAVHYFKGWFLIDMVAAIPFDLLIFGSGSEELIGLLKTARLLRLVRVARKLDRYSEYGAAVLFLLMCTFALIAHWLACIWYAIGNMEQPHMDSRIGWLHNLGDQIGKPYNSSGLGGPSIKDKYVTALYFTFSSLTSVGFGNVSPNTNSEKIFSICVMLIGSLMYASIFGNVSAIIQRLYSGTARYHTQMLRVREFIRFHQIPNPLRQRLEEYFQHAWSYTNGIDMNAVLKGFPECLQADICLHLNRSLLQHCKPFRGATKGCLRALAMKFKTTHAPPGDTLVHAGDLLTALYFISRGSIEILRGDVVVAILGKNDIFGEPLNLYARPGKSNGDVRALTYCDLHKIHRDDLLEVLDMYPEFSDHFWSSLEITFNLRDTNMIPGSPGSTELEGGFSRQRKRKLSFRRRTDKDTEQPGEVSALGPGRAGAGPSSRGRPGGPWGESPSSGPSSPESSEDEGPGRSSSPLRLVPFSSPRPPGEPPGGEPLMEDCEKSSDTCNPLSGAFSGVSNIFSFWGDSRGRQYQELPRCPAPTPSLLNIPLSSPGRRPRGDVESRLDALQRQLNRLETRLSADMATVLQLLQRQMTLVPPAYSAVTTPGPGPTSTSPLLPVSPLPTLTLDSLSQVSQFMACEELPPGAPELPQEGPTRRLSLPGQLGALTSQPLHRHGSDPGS

Compound `O=C1NC(=O)C(c2ccc(N3CCOCC3)cc2)=C1NCc1ccncc1` has an MIC=>90 [1] of over 32 µg/mL.
Work on `O=C1OCC(c2ccc(N3CCOCC3)cc2)=C1NCc1ccccn1` yielded an MIC=>90 [1] of over 32 µg/mL.
Work on `O=c1c(NCc2ccccn2)c(Nc2ccc(N3CCOCC3)cn2)c1=O` yielded an MIC=>90 [1] of over 32 µg/mL.
With `O=C1CCc2ccc(Nc3c(NCc4ccccn4)c(=O)c3=O)cc21` the IC50 (Vero) was over 64 µg/mL and the MIC=>90 [1] was 1.83 µg/mL (≈ 5.5 µM).
For `COc1cccc(Nc2c(NCc3ccccn3)c(=O)c2=O)c1`, the MIC=>90 [1] was 6.02 µg/mL (≈ 19.5 µM).
In the case of `O=C1CCCc2cc(Nc3c(NCc4ccccn4)c(=O)c3=O)ccc21`, the IC50 (Vero) is reported as over 64 µg/mL, the half-life at 1 µM [2] is reported as 10.3 min and the intrinsic clearance [3] is reported as 67.2 µL/min. For the same compound, the half-life at 1 µM [4] was 41.9 min, the MIC=>90 [1] was 0.739 µg/mL (≈ 2.13 µM) and the intrinsic clearance [5] was 16.6 µL/min.
`O=C1COCCN1c1ccc(Nc2c(NCc3ccccn3)c(=O)c2=O)cc1` showed an MIC=>90 [1] of 7.75 µg/mL (≈ 20.5 µM).
`O=c1c(NCc2ccccn2)c(Nc2ccc(N3CC[S+]([O-])CC3)cc2)c1=O` showed an MIC=>90 [1] of 15.8 µg/mL (≈ 39.9 µM).
`Cc1cc(Nc2c(NCc3ccccn3)c(=O)c2=O)ccc1N1CCSCC1` showed an IC50 (Vero) of over 64 µg/mL, a half-life at 1 µM [2] of 5.4 min and an intrinsic clearance [3] of 127.8 µL/min. The half-life at 1 µM [4] was 9 min, the IC50 [6] was over 10 µM and the MIC=>90 [1] was 0.496 µg/mL (≈ 1.26 µM). The intrinsic clearance [5] was 77 µL/min.
`COc1ccc(Nc2c(NCc3ccccn3)c(=O)c2=O)cc1` showed an MIC=>90 [1] of 3.42 µg/mL (≈ 11 µM).
For `O=C1OCC(NCc2cccnc2)=C1c1ccc(N2CCOCC2)cc1`, the MIC=>90 [1] was over 32 µg/mL.
Work on `O=C1NC(=O)C(c2ccc(N3CCOCC3)cc2)=C1NCc1ccccn1` yielded an MIC=>90 [1] of over 32 µg/mL.
`O=c1c(NCc2ccccn2)c(Nc2ccc(N3CCSCC3)c(C(F)(F)F)c2)c1=O` showed an MIC=>90 [1] of 9.4 µg/mL (≈ 21 µM).
`O=c1c(NCc2ccccn2)c(Nc2ccc(N3CCOCC3)cc2)c1=O` showed an IC50 (Vero) of over 64 µg/mL, a half-life at 1 µM [2] of over 93.2 min and an intrinsic clearance [3] of under 7.4 µL/min. The half-life at 1 µM [4] was over 93.2 min, the IC50 [6] was over 30 µM and the MIC=>90 [1] was 3.75 µg/mL (≈ 10.3 µM). It also gave an intrinsic clearance [5] of under 7.4 µL/min.
For `O=C1OCC(NCc2ccccn2)=C1c1ccc(N2CCSCC2)cc1`, the MIC=>90 [1] was over 32 µg/mL.
With `O=c1c(NCc2ccccn2)c(Nc2cccc(N3CCSCC3)c2)c1=O` the MIC=>90 [1] was over 32 µg/mL.
`O=c1c(NCc2ccccn2)c(Nc2ccc(N3CCCCC3)cc2)c1=O` gave an MIC=>90 [1] of 3.76 µg/mL (≈ 10.4 µM).
Work on `O=c1c(NCc2ccccn2)c(Nc2ccc(N3CCSCC3)cc2)c1=O` yielded an IC50 (Vero) of over 64 µg/mL, a half-life at 1 µM [2] of 12.6 min and an intrinsic clearance [3] of 55.1 µL/min. The half-life at 1 µM [4] was 12.1 min, the IC50 [6] was over 30 µM and the MIC=>90 [1] was 1.54 µg/mL (≈ 4.06 µM). It also gave an intrinsic clearance [5] of 57.2 µL/min.
Work on `O=C1OCC(c2ccc(N3CCOCC3)cc2)=C1NCc1cccnc1` yielded an MIC=>90 [1] of over 32 µg/mL.
`O=c1c(NCc2ccccn2)c(Nc2ccc(Cl)cc2)c1=O` gave an MIC=>90 [1] of 7.7 µg/mL (≈ 24.5 µM).
For `O=c1c(NCc2ccccn2)c(Nc2ccc3[nH]ccc3c2)c1=O`, the MIC=>90 [1] was over 32 µg/mL.
In the case of `COc1cc(Nc2c(NCc3ccccn3)c(=O)c2=O)ccc1N1CCSCC1`, the MIC=>90 [1] is reported as over 32 µg/mL.
Compound `N#Cc1cc(Nc2c(NCc3ccccn3)c(=O)c2=O)ccc1N1CCSCC1` has an IC50 (Vero) of over 64 µg/mL and an MIC=>90 [1] of 1.23 µg/mL (≈ 3.04 µM).
